A short description of data set [1]: Antiviral activity against Influenza A virus (A/California/07/09(H1N1)) pdm09 infected in MDCK cells pretreated for 1 hr followed by viral infection incubated for 24 hrs measured after 48 hrs by hemagglutination test. The class given is functional, cell-based, Influenza A virus (A/California/07/2009(H1N1)). In outline: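 MDCK cells preincubated with compound for 1 h at 36°C, each concentration in triplicate, then infected (moi 0.01) for 24 h at 36°C, 5% CO2. Supernatant virus titer was read by hemagglutination after 48 h culture in MDCK cells at 36°C.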

The nature of data set [2]: Cytotoxicity against MDCK cells after 48 hrs by MTT assay. The data set is classed as cell-based, Canis lupus familiaris. Particulars: dog. In short, it runs like this: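 Uninfected MDCK cells were exposed to three-fold compound dilutions in MEM for 48 h at 36°C, 5% CO2, then washed with PBS. MTT ([…] in PBS) was added for 1 h, and formazan was dissolved in DMSO.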
For orientation: Tetrazolium dyes change colour on reduction, which living cells bring about.

A short description of data set [3]: Selectivity index, ratio of CC50 for MDCK cells to IC50 for Influenza A virus (A/California/07/09(H1N1)) pdm09 infected in MDCK cells. The data set is classed as toxicity, cell-based. As to conditions: dog; read-out: Ratio CC50/IC50.
The subject of data set [4] is Influenza A virus. The data set can be described thus: Antiviral activity against Influenza A virus (A/Puerto Rico/8/34(H1N1)) infected in MDCK cells at 500 uM at 1 to 2 hrs post infection by MTT assay. The data set is classed as functional, cell-based. Particulars: A/Puerto Rico/8/1934(H1N1). In outline:
(§1)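 Time-of-addition assay in MDCK cells. Virus was adsorbed at m.o.i. 10 for 1 h at 4°C, unbound virions were washed off with MEM, and cells were incubated for 8 h at 36°C, 5% CO2 (start = 0 h). Compound at 500 µM final in MEM was present during set windows between −2 and 8 hpi, then washed out. Titer after 8 h was read as TCID50 by MTT assay.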

Data set [5] has as its system Influenza A virus. The data set can be described thus: Antiviral activity against Influenza A virus (A/Puerto Rico/8/34(H1N1)) infected in MDCK cells at 500 uM after 4 to 8 hrs post infection by MTT assay. The data set is classed as functional, cell-based. As to conditions: A/Puerto Rico/8/1934(H1N1). In outline: as §1

Structures are written as SMILES. Calls of active or inactive are those of the source. The rule behind the calls is not given here.

In the case of `CC1(C)[C@@H]2CC=C(COc3ccc4c5c(c(=O)oc4c3)CCC5)[C@H]1C2`, in data set [1], the IC50 (usually the concentration at which inhibition is half-maximal) stood at 33 µM. For the same compound, it took 133 µM to reach half-maximal cytotoxicity in data set [2] (CC50 at 48 h). Besides, in data set [3], the selectivity ratio came out at 4.

Consider `CC1(C)[C@H]2CC=C(COc3ccc4ccc(=O)oc4c3)[C@@H]1C2`, for which the IC50 in data set [1] was greater than 101 µM. For the same compound, in data set [2], the CC50 (as a rule, the concentration at which the toxic effect on the cells reaches its halfway point) at 48 h came out at 310 µM. In data set [3], the selectivity ratio was less than 3.

For the compound `CC1(C)[C@H]2CC=C(COc3ccc4c5c(c(=O)oc4c3)CCCC5)[C@@H]1C2`, the IC50 in data set [1] was determined as 64 µM. In data set [2], this compound showed a CC50 at 48 h of 857 µM. In addition, the selectivity ratio in data set [3] turned out to be 13.

Consider `CC(C)=CCC/C(C)=C/COc1ccc2c(C)cc(=O)oc2c1`, for which the IC50 in data set [1] was greater than 10 µM. Further, in data set [2], the CC50 at 48 h is 28 µM. The selectivity ratio in data set [3] was less than 3.

As for `CC(C)=CCC/C(C)=C/COc1ccc2c3c(c(=O)oc2c1)CCC3`, the IC50 in data set [1] was greater than 888 µM. The CC50 at 48 h in data set [2] was greater than 888 µM.

In the case of `CC(C)=CCC/C(C)=C/COc1ccc2c3c(c(=O)oc2c1)CCCC3`, the IC50 in data set [1] is greater than 85 µM. In data set [2], this compound gave a CC50 at 48 h of 100 µM. Also, in data set [3], the selectivity ratio amounted to 1.

`COc1cccc(COc2ccc3ccc(=O)oc3c2)c1`: the IC50 in data set [1] is greater than 1170 µM. The CC50 at 48 h in data set [2] is greater than 1170 µM.

As for `Cc1cc(=O)oc2cc(OCC3=CC[C@@H]4C[C@H]3C4(C)C)ccc12`, the IC50 in data set [1] came to 10 µM. In data set [2], half-maximal cytotoxicity (CC50 at 48 h) was put at 130 µM. Moreover, in data set [3], the selectivity ratio turned out to be 13.

As to `CC(C)=CCC/C(C)=C/COc1ccc2ccc(=O)oc2c1`, in data set [1], the IC50 amounted to 7 µM. Also, the CC50 at 48 h in data set [2] was 7 µM. In data set [3], the selectivity ratio amounted to 1.

Regarding `CC1(C)[C@H]2CC=C(COc3ccc4c5c(c(=O)oc4c3)CCC5)[C@@H]1C2`, the 50% inhibitory concentration (IC50) in data set [1] was 36 µM. For the same compound, in data set [2], the midpoint of cytotoxicity, the CC50 at 48 h, lay at 982 µM. The selectivity ratio in data set [3] amounted to 28. Moreover, the result in the data set with Influenza A virus [4] was Active. For the same compound, the result with Influenza A virus [5] was inactive.

Consider `CC1(C)[C@H]2CC=C(CCOc3ccc4ccc(=O)oc4c3)[C@@H]1C2`, for which, in data set [1], the IC50 is 0.5 µM. Moreover, the midpoint of cytotoxicity in data set [2], the CC50 at 48 h, lay at 10 µM. Moreover, the selectivity ratio in data set [3] was determined as 20.

With `CC1(C)[C@@H]2CC=C(COc3ccc4ccc(=O)oc4c3)[C@H]1C2`, the IC50 in data set [1] is greater than 10 µM. The compound also gave a CC50 at 48 h in data set [2] of 7 µM. The selectivity ratio in data set [3] came to 1.

As for `Cc1cc(=O)oc2cc(OCC3=CC[C@H]4C[C@@H]3C4(C)C)ccc12`, the IC50 in data set [1] stood at 4 µM. In addition, in data set [2], the CC50 at 48 h amounted to 30 µM. In addition, in data set [3], the selectivity ratio is 9.

On to `COc1cccc(COc2ccc3c4c(c(=O)oc3c2)CCCC4)c1`, for which the IC50 in data set [1] is greater than 982 µM. Further, the CC50 at 48 h in data set [2] is greater than 982 µM.

Turning to `CC1(C)[C@@H]2CC=C(COc3ccc4c5c(c(=O)oc4c3)CCCC5)[C@H]1C2`, the IC50 in data set [1] came to 149 µM. In data set [2], the CC50 at 48 h is 415 µM. In addition, the selectivity ratio in data set [3] is 3.

`CC1(C)[C@H]2CC=C(CCOc3ccc4c5c(c(=O)oc4c3)CCCC5)[C@@H]1C2`: the half-maximal inhibitory concentration (IC50) in data set [1] stood at 3 µM. In data set [2], this compound gave a CC50 at 48 h of 18 µM. In addition, the selectivity ratio in data set [3] turned out to be 6.

Consider `CC(N)C12CC3CC(CC(C3)C1)C2` (stereo unspecified) [RIMANTADINE], for which the 50% inhibitory concentration (IC50) in data set [1] worked out at 41 µM. The midpoint of cytotoxicity in data set [2], the CC50 at 48 h, lay at 363 µM. The selectivity ratio in data set [3] turned out to be 9.

With `CC1(C)[C@H]2CC=C(CCOc3ccc4c5c(c(=O)oc4c3)CCC5)[C@@H]1C2`, the IC50 in data set [1] amounted to 21 µM. The half-maximal cytotoxic concentration (CC50) at 48 h in data set [2] was greater than 857 µM. Further, in data set [3], the selectivity ratio was 41.

As for `COc1cccc(COc2ccc3c(C)cc(=O)oc3c2)c1`, in data set [1], the IC50 was 1010 µM. The compound further showed a CC50 at 48 h in data set [2] greater than 1120 µM. In addition, the selectivity ratio in data set [3] was greater than 1.

For the origin of these results see ChEMBL document CHEMBL4020774, “Anti-influenza activity of monoterpene-containing substituted coumarins” (Bioorg Med Chem Lett, 2017).
